# Assay outcomes as filed in PubChem.
# A selection: hits, their analogues and other compounds. The true share with any hit is near 6.4%.
# PostGolgi ctrl: yeast control strain growth, post-Golgi counter-screen; efflux-deficient yeast background strain, growth absorbance A615, 16 h; inhibition, % at 10 µM; 5% of 98,000 active; AID 738
# EphB4 antag: EphB4-ephrin-B2 interaction antagonism; P54760; EphB4 LBD / TNYL-RAW-Alexa532 peptide, fluorescence polarization; inhibition, % at 7 µM; 0.15% of 97,000 active; AID 720;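 active means inhibition above the screen-wide mean inhibition plus 3 SD, cut at about 15% in these data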;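 further: 0% = DMSO wells and 100% = excess unlabeled TNYL-RAW peptide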
# Target sequence (P54760 whole entry, looked up, the tested form may be a part): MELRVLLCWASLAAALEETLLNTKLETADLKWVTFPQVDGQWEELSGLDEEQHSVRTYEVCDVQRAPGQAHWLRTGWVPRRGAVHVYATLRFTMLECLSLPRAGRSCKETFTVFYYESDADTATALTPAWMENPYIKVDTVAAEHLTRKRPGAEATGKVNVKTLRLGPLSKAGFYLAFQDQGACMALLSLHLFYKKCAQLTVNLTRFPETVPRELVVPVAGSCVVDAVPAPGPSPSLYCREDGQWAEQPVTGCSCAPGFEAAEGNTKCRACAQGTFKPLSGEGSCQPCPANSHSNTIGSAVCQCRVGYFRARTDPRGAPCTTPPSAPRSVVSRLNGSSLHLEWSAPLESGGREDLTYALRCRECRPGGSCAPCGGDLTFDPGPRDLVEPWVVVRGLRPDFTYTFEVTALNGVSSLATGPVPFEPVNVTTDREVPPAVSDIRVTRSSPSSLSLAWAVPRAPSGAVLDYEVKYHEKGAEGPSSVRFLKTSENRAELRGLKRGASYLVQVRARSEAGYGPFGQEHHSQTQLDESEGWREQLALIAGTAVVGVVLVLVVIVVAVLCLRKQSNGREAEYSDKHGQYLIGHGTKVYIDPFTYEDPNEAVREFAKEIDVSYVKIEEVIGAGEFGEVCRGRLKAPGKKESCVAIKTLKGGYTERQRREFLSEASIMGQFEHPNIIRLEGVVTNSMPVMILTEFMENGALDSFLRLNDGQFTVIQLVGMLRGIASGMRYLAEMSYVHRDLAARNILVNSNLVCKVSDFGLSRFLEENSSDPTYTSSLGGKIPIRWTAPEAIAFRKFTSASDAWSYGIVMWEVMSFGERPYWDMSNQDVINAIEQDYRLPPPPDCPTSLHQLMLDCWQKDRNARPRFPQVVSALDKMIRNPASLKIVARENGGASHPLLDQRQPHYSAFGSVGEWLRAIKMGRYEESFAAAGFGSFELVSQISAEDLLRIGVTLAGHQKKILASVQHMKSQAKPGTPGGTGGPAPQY
# Plk1 PBD FP: Plk1 (human) PBD binding inhibition; AID 693; Plk1 PBD phosphopeptide binding, fluorescence polarization; inhibition, %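 (tested at about 20 µM)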; 0.13% of 97,000 active; in the data active means inhibition above about 34%, passing the limit was not always enough
# PostGolgi yeast: growth inhibition of a yeast mutant, post-Golgi transport screen; post-Golgi transport phenotypic cell assay; inhibition, % at 10 µM; 0.9% of 98,000 active; AID 739;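 further: yeast cells grown in 1536-well plates; yeast grown about 18 h at 30C before absorbance read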
# Rev-RRE block: HIV Rev-RRE protein-RNA interaction inhibition; AID 704; Rev peptide-RRE RNA binding, FRET; 0.79% of 97,000 active; inhibition, % at 8 µM; P05866;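 active means inhibition above the screen-wide mean plus 3 SD, cut at about 35% in these data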;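 further: 0% = median DMSO wells and 100% = median Neomycin B control wells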
#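 Material: labelled RRE RNA duplex and labelled Rev peptide / Buffer or medium: HEPES pH 7.5 salt buffer with EDTA / Compound dosing: single point, 8 µM final nominal compound concentration / Benchmarks: DMSO low control, neomycin B high control / Timing: 5 min preincubation and 15 min binding, 25 °C / Technique: FRET fluorescence readout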
# PLK1 kinase inh: inhibitors of human PLK1 kinase; recombinant PLK1 kinase, TR-FRET peptide phosphorylation; P53350; 0.53% of 97,000 active; inhibition, % at 10 µM;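 active means inhibition of 50% or more in the single-concentration screen; inactive means inhibition below 50%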;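 further: 0% = DMSO max control and 100% = H-89 dihydrochloride min control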
# Numbers without * were called inactive; nt = no result given; [ ] = remark or other dose. Unless noted, no stated cut-off is given here; in the data, active means inhibition above about 30%; inactive means the rest.
SMILES,PostGolgi ctrl,EphB4 antag,Plk1 PBD FP,PostGolgi yeast,Rev-RRE block,PLK1 kinase inh
CCC1CCCCN1C(=O)CSc1nnc(CNC(=O)c2cc(OC)c(OC)c(OC)c2)o1 (centres undefined),-3,9,-19,-2,2,-8
CCC(=O)Nc1ccc(N2CCN(Cc3ccccc3)CC2)cc1,3,4,-30,1,-2,-14
Cc1cc(C2N=C(N)Nc3nc4ccccc4n32)c(C)n1-c1ccccc1Cl (centres undefined),13,nt,nt,9,nt,nt
CCCCC(CC)CN1C(=O)/C(=C/c2ccncc2)SC1=S (centres undefined),32*,6,15,13,17,-16
CCCCOc1ccc(Cl)cc1CSc1nnc(C)n1N,1,6,-4,5,7,-23
Nc1nc(SCc2ccc(Cl)cc2)ns1,44*,0,-8,-2,0,-14
CCNC(=O)CN(Cc1ccccc1)S(=O)(=O)c1ccccc1,11,2,10,2,7,-6
CCn1c(SCC(=O)Nc2sc3c(c2C#N)CCCC3)nnc1-c1ccncc1,nt,17*,-13,nt,12,-2
c1ccc(Nc2nc(N3CCCC3)nc(N3CCCC3)n2)cc1,70*,-4,-1,8,24,-9
CC1CC(C)(C)N(C(=O)CSc2ccc(-c3ccc(F)cc3)nn2)c2ccccc21 (centres undefined),37*,-1,-27,-23,0,-6
COc1ccc(S(=O)(=O)c2c(N)n(Cc3ccco3)c3nc4ccccc4nc23)cc1,13,5,-15,-2,53*,21
CC1CC(C)CN(CCCNC(=O)Cc2c(C(=O)O)n(C)c3ccccc23)C1 (centres undefined),-2,3,3,6,5,-12
CCn1c(Cn2nnc(-c3ccccc3)n2)nnc1SCC(=O)N1CCOCC1,3,1,-2,25,4,-17
CC(NC(=O)Cc1cccs1)c1ccc2c(c1)OCO2 (centres undefined),37*,1,31,12,-3,2
CS(=O)(=O)N(CC(=O)Nc1ccccc1Sc1ccccc1)c1ccc(F)cc1,54*,5,-9,-2,14,-14
Cc1nc2c(-c3ccc(F)cc3)c(C)nn2c(C)c1CCC(=O)N1CCC(Cc2ccccc2)CC1,32*,3,-8,5,1,-1
CC(C)(C)c1ccc(-c2n[nH]c(=S)n2C2CCCC2)cc1,59*,1,-35,-6,1,-6
N/C(=N\OC(=O)CCC1CCCCC1)c1ccc([N+](=O)[O-])cc1,-2,-6,-8,1,17,-8
CC(C)CCn1c(Cl)nc2c1c(=O)n(C)c(=O)n2C,-5,4,-18,1,10,-15
CCCCc1nnc(NC(=O)C(C)Sc2nc(C)cc(=O)[nH]2)s1 (centres undefined),5,-5,12,-3,-1,-12
CSc1c(-c2ccccc2)nc2ccc(Cl)cc2c1C(=O)O,-3,-6,-3,-2,3,-19
Cc1cc2ncn(CC(O)COC3CCCCC3)c2cc1C (centres undefined),31*,-6,-15,13,8,-13
COC(=O)CCC(=O)Nc1cccc2ccccc12,34*,5,-18,11,8,-5
O=C(Nc1nnc(-c2ccc(Cl)s2)o1)C1CCCCC1,nt,-2,18,nt,0,-4
Cc1ccc(CNC(=O)c2ccc(Cl)cc2[N+](=O)[O-])cc1,3,2,13,-4,4,-12
SMILES,PostGolgi ctrl,EphB4 antag,Plk1 PBD FP,PostGolgi yeast,Rev-RRE block,PLK1 kinase inh
CCC(=O)N1CCN(c2ccc(NC(=O)c3cc4ccccc4o3)cc2Cl)CC1,38*,4,-12,6,1,-11
CCOC(=O)/C(C#N)=C\c1ccc(N2CCN(C)CC2)cc1,4,7,-21,0,16,-14
CC1CC(C)CN(CC(C)(C)NS(=O)(=O)c2ccc(Cl)cc2)C1 (centres undefined),23,-3,6,60*,-1,-15
O=C(c1ccco1)[C@@H]1[C@@H]2C(=O)N(c3ccc(F)cc3)C(=O)[C@@H]2C2c3ccccc3C=CN21 (some centres undefined),3,11,9,5,42*,-8
CCCCN(CCCC)C(=O)CSc1nnc2n(C)c(=O)c3c4c(sc3n12)CCCC4,34*,0,-29,4,3,-5
CCOC(=O)C1CCCN(c2c(NCCCN(CC)c3ccccc3)c(=O)c2=O)C1 (centres undefined),35*,-6,28,2,0,2
Cc1ccc(C2=Nc3ccccc3NC(C)(c3ccc(C)o3)C2)o1 (centres undefined),55*,0,-13,-11,11,-15
COc1cccc(-c2nc(CS(=O)CC(=O)O)c(C)o2)c1 (centres undefined),-4,-6,16,-5,1,-9
O=C(c1c[nH]c2ccc(S(=O)(=O)N3CCC4(CC3)OCCO4)cc2c1=O)N1CCOCC1,4,17*,4,0,9,-5
C=C(C)C1CCC(C)=C1COC(=O)Nc1ccccc1 (centres undefined),24,-1,3,3,11,-6
Cc1cc(N2CCOCC2)n2ncc(-c3ccccc3)c2n1,26,0,-3,0,0,-13
COc1ccccc1NC(=O)COc1ccccc1,6,2,-5,-3,4,-9
CCCc1nc2n[nH]c(N)c2c2c1CCCC2,2,1,0,-2,0,45
COc1ccc(C2c3c(oc4ccccc4c3=O)C(=O)N2CCCN2CCOCC2)cc1 (centres undefined),nt,-2,14,nt,4,-7
CCN(CC)C(C)C(=O)NCC1(c2ccccc2)CCOCC1 (centres undefined),nt,0,9,nt,-5,-10
O=C(NC(=S)Nc1cccc(Cl)c1N1CCCCC1)c1cccs1,52*,3,-18,6,-1,-11
O=C(COc1cccc(Oc2ccccc2)c1)Nc1ncccn1,-4,-1,-7,-2,5,5
O=C1c2ccccc2C(Nc2ccc(F)c(Cl)c2)N1c1ccccn1 (centres undefined),20,3,-18,-2,13,-3
COc1ccc(C2C(C#N)=C(N)OC(C(C)(C)C)=C2C#N)cc1OC (centres undefined),15,-2,19,-6,3,-5
CC1CCN(C(=O)C2CCN(S(=O)(=O)c3cccc4nonc34)CC2)CC1,31*,-7,8,8,0,-7
O=c1[nH]c2cc3c(cc2cc1CN(CCc1ccccc1)Cc1nnnn1CC1CCCO1)OCO3 (centres undefined),0,0,-2,10,41*,2
CCC(c1c(C)[nH]oc1=O)c1c(C)[nH]oc1=O,15,1,10,3,9,-5
O=C(NCCN1CCOCC1)c1cc2cc(Cl)cc(Cl)c2oc1=O,nt,-7,31,nt,-1,-9
CCCOc1ccc(S(=O)(=O)n2cc(Br)c(=O)[nH]c2=O)cc1,42*,-4,1,6,1,8
